Data reported in ChEMBL document CHEMBL4382192, “Discovery of a potent dual ALK and EGFR T790M inhibitor” (Eur J Med Chem, 2017).

Legend:
[1] = target: Macrophage colony-stimulating factor 1 receptor (Homo sapiens) (UniProt P07333); assay: Binding affinity to wild-type human partial length CSF1R (I564 to S939 residues) expressed in bacterial expression system assessed as residual binding level at 1 uM by Kinomescan method relative to control
[2] = target: Proto-oncogene tyrosine-protein kinase receptor Ret (Homo sapiens) (UniProt P07949); assay: Binding affinity to wild-type human partial length RET (E713 to D1014 residues) expressed in bacterial expression system assessed as residual binding level at 1 uM by Kinomescan method relative to control
[3] = target: NUAK family SNF1-like kinase 1 (Homo sapiens) (UniProt O60285); assay: Binding affinity to wild-type human partial length ARK5 (E25 to I332 residues) expressed in bacterial expression system assessed as residual binding level at 1 uM by Kinomescan method relative to control
[4] = target: Serine/threonine-protein kinase PAK 1 (Homo sapiens) (UniProt Q13153); assay: Binding affinity to wild-type human partial length PAK1 (S149 to H545 residues) expressed in bacterial expression system assessed as residual binding level at 1 uM by Kinomescan method relative to control
[5] = target: Serine/threonine-protein kinase Nek6 (Homo sapiens) (UniProt Q9HC98); assay: Binding affinity to wild-type human full length NEK6 (M8 to T313 residues) expressed in bacterial expression system assessed as residual binding level at 1 uM by Kinomescan method relative to control
Outline: (§1)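 Single-point kinome-wide KINOMEscan binding panel, test compound at 1 μM, run by the provider's standard protocol.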

[6] = Clearance in mouse at 2 mg/kg, iv; assay type: ADME, organism-based; details: in vivo
[7] = target: Uncharacterized serine/threonine-protein kinase SBK3 (Homo sapiens) (UniProt P0C264); assay: Binding affinity to wild-type human partial length SgK110 (L22 to R329 residues) expressed in bacterial expression system assessed as residual binding level at 1 uM by Kinomescan method relative to control
[8] = target: Tyrosine-protein kinase SYK (Homo sapiens) (UniProt P43405); assay: Binding affinity to wild-type human partial length SYK (D354 to N635 residues) expressed in bacterial expression system assessed as residual binding level at 1 uM by Kinomescan method relative to control
[9] = test system: eIF-2-alpha kinase GCN2 (Homo sapiens), Q9P2K8 [S808G]; assay: Binding affinity to wild-type human partial length GCN2 kinase domain 2 (R585 to T1018 residues) S808G mutant expressed in bacterial expression system assessed as residual binding level at 1 uM by Kinomescan method relative to control
[10] = test system: Receptor-type tyrosine-protein kinase FLT3 (Homo sapiens), P36888 [N841I]; assay: Binding affinity to human partial length FLT3 N841I mutant (V592 to Y969 residues) expressed in bacterial expression system assessed as residual binding level at 1 uM by Kinomescan method relative to control
Outline: (§2)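 Kinome-wide selectivity panel run by the KINOMEscan method, with the test compound at a single concentration of 1 μM. Wild-type and mutant kinases were profiled in the same screen.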

[11] = test system: Epidermal growth factor receptor (Homo sapiens), P00533 [UNDEFINED MUTATION]; assay: Binding affinity to human partial length EGFR L747-T751del/Sins mutant expressed in bacterial expression system assessed as residual binding level at 1 uM by Kinomescan method relative to control; outline: as §2
[12] = target: Serine/threonine-protein kinase PAK 5 (Homo sapiens) (UniProt Q9P286); assay: Binding affinity to wild-type human partial length PAK7 (Y400 to H719 residues) expressed in bacterial expression system assessed as residual binding level at 1 uM by Kinomescan method relative to control
[13] = target: Ephrin type-B receptor 4 (Homo sapiens) (UniProt P54760); assay: Binding affinity to wild-type human partial length EPHB4 (H585 to G892 residues) expressed in bacterial expression system assessed as residual binding level at 1 uM by Kinomescan method relative to control
[14] = target: Atypical kinase COQ8B, mitochondrial (Homo sapiens) (UniProt Q96D53); assay: Binding affinity to wild-type human full length ADCK4 (M1 to S544 residues) expressed in bacterial expression system assessed as residual binding level at 1 uM by Kinomescan method relative to control
[15] = target: Cyclin-dependent kinase-like 2 (Homo sapiens) (UniProt Q92772); assay: Binding affinity to wild-type human partial length CDKL2 (M1 to D327 residues) expressed in bacterial expression system assessed as residual binding level at 1 uM by Kinomescan method relative to control
[16] = target: Ankyrin repeat and protein kinase domain-containing protein 1 (Homo sapiens) (UniProt Q8NFD2); assay: Binding affinity to wild-type human partial length ANKK1 (M1 to A305 residues) expressed in mammalian expression system assessed as residual binding level at 1 uM by Kinomescan method relative to control
[17] = Drug uptake in mouse lung at 10 mg/kg, po after 8 hrs; assay type: ADME, organism-based; details: read-out: Drug uptake
[18] = test system: Serine/threonine-protein kinase B-raf (Homo sapiens), P15056 [V600E]; assay: Binding affinity to human partial length BRAF V600E mutant (S429 to E741 residues) expressed in mammalian expression system assessed as residual binding level at 1 uM by Kinomescan method relative to control
[19] = target: Mitogen-activated protein kinase 12 (Homo sapiens) (UniProt P53778); assay: Binding affinity to wild-type human full length p38-gamma (M1 to L367 residues) expressed in mammalian expression system assessed as residual binding level at 1 uM by Kinomescan method relative to control
[20] = target: Maternal embryonic leucine zipper kinase (Homo sapiens) (UniProt Q14680); assay: Binding affinity to wild-type human full length MELK (M1 to V651 residues) expressed in bacterial expression system assessed as residual binding level at 1 uM by Kinomescan method relative to control; outline: as §1
[21] = target: Phosphatidylinositol 5-phosphate 4-kinase type-2 gamma (Homo sapiens) (UniProt Q8TBX8); assay: Binding affinity to wild-type human partial length PIP5K2C (M1 to A421 residues) expressed in mammalian expression system assessed as residual binding level at 1 uM by Kinomescan method relative to control
[22] = target: Serine/threonine-protein kinase TBK1 (Homo sapiens) (UniProt Q9UHD2); assay: Binding affinity to wild-type human full length TBK1 (M1 to L729 residues) expressed in mammalian expression system assessed as residual binding level at 1 uM by Kinomescan method relative to control
[23] = AUClast in mouse at 10 mg/kg, po; assay type: ADME, organism-based; set-up: dose 10 mg/kg, time 0 - last, route oral; details: in vivo
[24] = target: Phosphorylase b kinase gamma catalytic chain, liver/testis isoform (Homo sapiens) (UniProt P15735); assay: Binding affinity to wild-type human partial length PHKG2 (M1 to W300 residues) expressed in bacterial expression system assessed as residual binding level at 1 uM by Kinomescan method relative to control
[25] = target: cGMP-dependent protein kinase 2 (Homo sapiens) (UniProt Q13237); assay: Binding affinity to wild-type human partial length PRKG2 (S422 to F762 residues) expressed in mammalian expression system assessed as residual binding level at 1 uM by Kinomescan method relative to control
Chain of cGMP-dependent protein kinase 2 (Homo sapiens) (Q13237 whole entry, the tested form may be a part): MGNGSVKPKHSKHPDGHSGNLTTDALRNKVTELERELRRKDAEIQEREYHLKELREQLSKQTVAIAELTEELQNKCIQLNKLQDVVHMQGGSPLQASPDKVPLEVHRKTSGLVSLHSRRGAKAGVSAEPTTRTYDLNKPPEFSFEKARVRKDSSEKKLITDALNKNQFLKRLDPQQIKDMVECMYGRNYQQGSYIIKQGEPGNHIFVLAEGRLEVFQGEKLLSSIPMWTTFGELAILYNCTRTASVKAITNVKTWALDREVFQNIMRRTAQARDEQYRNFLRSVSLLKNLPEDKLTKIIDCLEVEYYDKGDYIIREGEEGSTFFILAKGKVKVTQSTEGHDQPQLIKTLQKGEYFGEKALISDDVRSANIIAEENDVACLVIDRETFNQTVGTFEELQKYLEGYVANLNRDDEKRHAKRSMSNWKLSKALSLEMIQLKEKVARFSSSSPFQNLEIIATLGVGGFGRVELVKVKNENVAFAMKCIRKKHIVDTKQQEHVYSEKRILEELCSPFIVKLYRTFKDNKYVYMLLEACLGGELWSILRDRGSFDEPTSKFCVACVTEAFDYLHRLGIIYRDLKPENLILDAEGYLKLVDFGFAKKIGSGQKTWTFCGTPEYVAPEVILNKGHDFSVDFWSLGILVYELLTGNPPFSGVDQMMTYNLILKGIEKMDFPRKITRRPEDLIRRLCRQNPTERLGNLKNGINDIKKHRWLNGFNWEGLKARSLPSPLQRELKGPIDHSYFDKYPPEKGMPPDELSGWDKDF

Chain of Macrophage colony-stimulating factor 1 receptor (Homo sapiens) (P07333 whole entry, the tested form may be a part): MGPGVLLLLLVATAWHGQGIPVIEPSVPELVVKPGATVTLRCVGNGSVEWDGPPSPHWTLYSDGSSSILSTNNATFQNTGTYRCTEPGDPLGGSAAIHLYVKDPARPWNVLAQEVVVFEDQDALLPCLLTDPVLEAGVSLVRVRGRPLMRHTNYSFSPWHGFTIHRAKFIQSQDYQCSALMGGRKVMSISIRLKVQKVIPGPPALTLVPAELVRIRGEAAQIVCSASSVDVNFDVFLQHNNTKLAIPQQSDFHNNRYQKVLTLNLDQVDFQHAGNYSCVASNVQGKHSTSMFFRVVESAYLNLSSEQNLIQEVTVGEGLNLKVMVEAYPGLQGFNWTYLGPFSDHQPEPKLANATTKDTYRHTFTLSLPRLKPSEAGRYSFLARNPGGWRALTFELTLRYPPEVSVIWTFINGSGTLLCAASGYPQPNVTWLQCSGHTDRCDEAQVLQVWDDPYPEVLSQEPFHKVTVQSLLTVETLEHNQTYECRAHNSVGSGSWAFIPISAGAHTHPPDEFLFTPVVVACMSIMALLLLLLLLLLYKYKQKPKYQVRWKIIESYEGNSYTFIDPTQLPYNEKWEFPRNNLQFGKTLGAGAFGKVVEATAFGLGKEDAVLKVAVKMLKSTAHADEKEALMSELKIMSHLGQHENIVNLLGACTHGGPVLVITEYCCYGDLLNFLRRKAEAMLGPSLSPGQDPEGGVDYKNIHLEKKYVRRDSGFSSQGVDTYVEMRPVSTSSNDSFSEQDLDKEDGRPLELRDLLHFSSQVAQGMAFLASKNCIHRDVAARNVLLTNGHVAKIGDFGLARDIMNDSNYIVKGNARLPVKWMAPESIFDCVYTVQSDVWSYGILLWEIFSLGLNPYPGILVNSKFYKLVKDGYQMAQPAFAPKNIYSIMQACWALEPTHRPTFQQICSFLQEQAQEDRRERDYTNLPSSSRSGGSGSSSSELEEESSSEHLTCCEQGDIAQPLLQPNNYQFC
Chain of Phosphatidylinositol 5-phosphate 4-kinase type-2 gamma (Homo sapiens) (Q8TBX8 whole entry, the tested form may be a part): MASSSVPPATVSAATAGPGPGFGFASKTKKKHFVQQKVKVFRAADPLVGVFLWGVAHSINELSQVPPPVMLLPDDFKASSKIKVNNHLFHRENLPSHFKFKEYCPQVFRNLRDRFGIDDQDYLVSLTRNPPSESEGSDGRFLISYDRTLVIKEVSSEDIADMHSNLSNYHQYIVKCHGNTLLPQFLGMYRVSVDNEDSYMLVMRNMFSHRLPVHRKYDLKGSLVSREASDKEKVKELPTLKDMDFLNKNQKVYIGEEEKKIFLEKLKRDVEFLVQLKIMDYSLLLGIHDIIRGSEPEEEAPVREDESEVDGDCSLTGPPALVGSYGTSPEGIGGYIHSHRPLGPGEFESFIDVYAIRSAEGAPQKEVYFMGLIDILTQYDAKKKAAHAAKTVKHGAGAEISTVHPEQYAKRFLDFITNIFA
Chain of Mitogen-activated protein kinase 12 (Homo sapiens) (P53778 whole entry, the tested form may be a part): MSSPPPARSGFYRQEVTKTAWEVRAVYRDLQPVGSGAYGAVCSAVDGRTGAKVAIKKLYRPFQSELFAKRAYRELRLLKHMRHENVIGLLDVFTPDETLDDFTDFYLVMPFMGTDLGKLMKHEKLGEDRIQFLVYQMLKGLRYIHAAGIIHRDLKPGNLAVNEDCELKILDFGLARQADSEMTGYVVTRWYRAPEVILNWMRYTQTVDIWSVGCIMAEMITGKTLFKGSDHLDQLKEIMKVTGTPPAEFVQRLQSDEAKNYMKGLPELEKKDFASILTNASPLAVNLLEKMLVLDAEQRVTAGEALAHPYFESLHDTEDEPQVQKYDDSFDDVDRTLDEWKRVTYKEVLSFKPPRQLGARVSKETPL
Chain of Serine/threonine-protein kinase PAK 1 (Homo sapiens) (Q13153 whole entry, the tested form may be a part): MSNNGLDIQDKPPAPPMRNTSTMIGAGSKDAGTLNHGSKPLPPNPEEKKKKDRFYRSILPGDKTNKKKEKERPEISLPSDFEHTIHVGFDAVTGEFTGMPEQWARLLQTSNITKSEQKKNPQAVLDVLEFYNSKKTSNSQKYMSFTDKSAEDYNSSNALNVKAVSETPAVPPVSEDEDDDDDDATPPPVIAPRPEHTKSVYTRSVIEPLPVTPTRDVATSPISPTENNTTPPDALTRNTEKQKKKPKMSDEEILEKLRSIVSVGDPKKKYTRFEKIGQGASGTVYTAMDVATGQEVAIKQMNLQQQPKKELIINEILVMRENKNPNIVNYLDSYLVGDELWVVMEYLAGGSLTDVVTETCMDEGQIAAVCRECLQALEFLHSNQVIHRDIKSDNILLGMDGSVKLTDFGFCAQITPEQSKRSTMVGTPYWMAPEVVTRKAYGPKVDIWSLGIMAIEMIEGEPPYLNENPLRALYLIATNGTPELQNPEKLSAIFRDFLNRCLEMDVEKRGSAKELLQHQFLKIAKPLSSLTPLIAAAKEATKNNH
Chain of Ephrin type-B receptor 4 (Homo sapiens) (P54760 whole entry, the tested form may be a part): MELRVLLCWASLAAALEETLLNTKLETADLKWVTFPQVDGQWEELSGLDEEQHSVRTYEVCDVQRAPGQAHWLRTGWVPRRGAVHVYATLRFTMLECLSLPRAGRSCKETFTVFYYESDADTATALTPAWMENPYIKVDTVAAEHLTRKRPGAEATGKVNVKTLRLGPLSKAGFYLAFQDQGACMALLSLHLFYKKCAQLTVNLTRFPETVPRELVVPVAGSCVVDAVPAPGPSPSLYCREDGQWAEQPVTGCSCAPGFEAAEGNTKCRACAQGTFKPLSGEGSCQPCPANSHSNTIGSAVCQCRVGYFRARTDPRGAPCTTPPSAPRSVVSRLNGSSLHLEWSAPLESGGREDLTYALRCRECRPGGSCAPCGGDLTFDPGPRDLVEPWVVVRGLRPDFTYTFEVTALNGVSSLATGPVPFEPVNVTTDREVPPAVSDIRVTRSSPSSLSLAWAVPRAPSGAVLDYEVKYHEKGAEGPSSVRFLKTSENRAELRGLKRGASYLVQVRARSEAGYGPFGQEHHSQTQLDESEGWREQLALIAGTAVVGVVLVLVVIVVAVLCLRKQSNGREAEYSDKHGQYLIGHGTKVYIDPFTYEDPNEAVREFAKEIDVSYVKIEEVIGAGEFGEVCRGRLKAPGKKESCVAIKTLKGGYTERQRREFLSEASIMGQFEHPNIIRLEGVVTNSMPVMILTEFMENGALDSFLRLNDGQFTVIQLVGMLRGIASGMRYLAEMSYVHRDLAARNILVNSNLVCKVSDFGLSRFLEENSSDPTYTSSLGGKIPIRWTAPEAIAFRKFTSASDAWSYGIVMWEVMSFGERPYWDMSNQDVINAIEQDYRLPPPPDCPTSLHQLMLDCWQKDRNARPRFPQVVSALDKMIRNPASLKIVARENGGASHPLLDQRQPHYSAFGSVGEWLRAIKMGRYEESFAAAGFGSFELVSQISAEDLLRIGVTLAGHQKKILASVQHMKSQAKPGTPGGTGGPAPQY
Chain of Atypical kinase COQ8B, mitochondrial (Homo sapiens) (Q96D53 whole entry, the tested form may be a part): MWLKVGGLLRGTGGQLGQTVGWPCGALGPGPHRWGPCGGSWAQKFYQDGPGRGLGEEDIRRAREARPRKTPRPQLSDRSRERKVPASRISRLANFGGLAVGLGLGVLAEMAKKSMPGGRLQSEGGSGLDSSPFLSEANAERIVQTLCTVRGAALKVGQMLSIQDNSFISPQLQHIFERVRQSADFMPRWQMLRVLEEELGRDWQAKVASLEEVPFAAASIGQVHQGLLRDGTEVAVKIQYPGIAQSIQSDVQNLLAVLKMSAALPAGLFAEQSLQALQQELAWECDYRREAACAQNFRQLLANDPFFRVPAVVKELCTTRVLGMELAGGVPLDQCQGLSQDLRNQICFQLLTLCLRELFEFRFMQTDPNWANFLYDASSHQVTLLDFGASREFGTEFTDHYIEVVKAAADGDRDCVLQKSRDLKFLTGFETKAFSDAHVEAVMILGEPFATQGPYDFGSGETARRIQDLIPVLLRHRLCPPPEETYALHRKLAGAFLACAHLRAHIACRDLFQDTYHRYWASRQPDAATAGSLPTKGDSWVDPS
Chain of Phosphorylase b kinase gamma catalytic chain, liver/testis isoform (Homo sapiens) (P15735 whole entry, the tested form may be a part, canonical isoform): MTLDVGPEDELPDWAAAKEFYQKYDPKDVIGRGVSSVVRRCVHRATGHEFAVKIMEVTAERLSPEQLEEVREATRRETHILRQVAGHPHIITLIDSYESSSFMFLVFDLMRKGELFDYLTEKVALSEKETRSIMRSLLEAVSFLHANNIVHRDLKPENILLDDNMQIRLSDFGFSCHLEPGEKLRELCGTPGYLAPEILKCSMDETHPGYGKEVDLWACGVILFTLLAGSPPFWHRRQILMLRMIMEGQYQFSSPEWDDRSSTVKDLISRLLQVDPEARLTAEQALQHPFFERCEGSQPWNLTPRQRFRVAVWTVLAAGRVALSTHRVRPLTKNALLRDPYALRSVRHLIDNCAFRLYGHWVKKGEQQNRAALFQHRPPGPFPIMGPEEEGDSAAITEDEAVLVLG

## C=CC(=O)Nc1cc(Nc2ncc(Cl)c(Nc3ccccc3S(=O)(=O)C(C)C)n2)c(OC)cc1N(C)CCN(C)C
[1]
  Activity: 26%
[2]
  Activity: 13%
[3]
  Activity: 8.1%
[4]
  Activity: 65%
[5]
  Activity: 80%
[6]
  clearance: 1.74 L/h/kg
[7]
  Activity: 23%
[8]
  Activity: 42%
[9]
  Activity: 91%
[10]
  Activity: 6.8%
[11]
  Activity: 0.45%
[12]
  Activity: 79%
[13]
  Activity: 76%
[14]
  Activity: 43%
[15]
  Activity: 93%
[16]
  Activity: 39%
[17]
  concentration at 8 h: 0.74 µM
[18]
  Activity: 88%
[19]
  Activity: 56%
[20]
  Activity: 54%
[21]
  Activity: 90%
[22]
  Activity: 21%
[23]
  AUC(0-t): 1.55 µg·h/mL
[24]
  Activity: 10%
[25]
  Activity: 79%
